The values that follow come from ChEMBL document CHEMBL1833907, “Triterpenoid constituents from the roots of Paeonia rockii ssp. rockii” (J Nat Prod, 2011).

Active and inactive are the calls of the source. The calls are words filed in the database; no cut-off is given here.

Holding throughout (format): functional, cell-based
Experiment [1] has as its system M14. Kind of experiment: Cytotoxicity against human M14 cells after 48 hrs by MTT assay. To be noted: M14, 48 h. Summed up: (§1)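 M-14 melanoma cells grown in DMEM with 2 mM L-glutamine, 10% heat-inactivated FBS and 1% penicillin/streptomycin, used for at most 10 passages. Cells were seeded at 3 × 10^3 per well, given serial dilutions (1–50 μM) and incubated 48 h at 37 °C in humidified 5% CO2. Viability was read by MTT at 620 nm.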
(Tetrazolium dyes change colour on reduction, which living cells bring about.)

Experiment [2] deals with M14. Description: Cytotoxicity against human M14 cells at 1 to 50 uM after 48 hrs by MTT assay. A digest of the protocol:
as §1

Experiment [3] has as its system M14. Description: Induction of apoptosis in human M14 cells assessed as activation of caspase-3 at 50 uM after 24 hrs by Western blot analysis presence of polycaspase inhibitor z-VAD-fmk. Background: Immunoblotting shows a protein as a band on a membrane.
The subject of experiment [4] is M14. Description: Induction of apoptosis in human M14 cells assessed as activation of caspase-3 at 50 uM after 8 to 24 hrs by Western blot analysis.
Experiment [5] concerns M14. Description: Induction of apoptosis in human M14 cells assessed as increase in hypodiploid cells up to 25 uM after 24 hrs using propidium iodide staining by flow cytometry. Summed up: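 M-14 cells were treated with 1–50 μM for 24 h, then collected and stained with propidium iodide. The percentage of hypodiploid (apoptotic) nuclei was measured by flow cytometry against untreated controls. Values are means ± SEM of three experiments run in triplicate.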
In general terms: A flow cytometer gives signals particle by particle.

The test system of experiment [6] is M14. Description: Induction of apoptosis in human M14 cells assessed as increase in hypodiploid cells after 24 hrs using propidium iodide staining by flow cytometry. Summed up:
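M-14 melanoma cells (DMEM, 2 mM L-glutamine, 10% heat-inactivated FBS, 1% penicillin/streptomycin, 37 °C, humidified 5% CO2, ≤10 passages) incubated 24 h with serial dilutions of compounds (1–50 μM). Nuclei stained with propidium iodide and analysed by flow cytometry. Apoptosis is taken as the percentage of hypodiploid nuclei versus untreated control. Three experiments, each in triplicate, means ± SEM.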

As for `C=C(C)[C@@H]1CC[C@]2(C(=O)O)CC[C@]3(C)[C@H](CC[C@@H]4[C@@]5(C)CC[C@H](O)[C@@](C)(CO)[C@@H]5CC[C@]43C)[C@@H]12`, inhibition in the experiment with M14 [1] was half-maximal at 50 µM (IC50).

Take `C[C@@]12C[C@@]3(O)O[C@@H](O1)[C@]1(COC(=O)c4ccccc4)[C@@H]3C[C@]12O[C@@H]1O[C@H](COC(=O)c2ccccc2)[C@@H](O)[C@H](O)[C@H]1O`: in the experiment with M14 [2], the result was inactive.

Take `CC1(C)[C@@H](O)CC[C@]2(C)[C@H]3C=CC4=C(O)C(=O)C(=O)[C@@]4(C)[C@]3(C)CC[C@@H]12`: the outcome with M14 [2] was inactive.

Take `CC1(C)CC[C@]2(C(=O)O)CC[C@]3(C)C(=CC[C@@H]4[C@@]5(C)CC[C@H](O)[C@@](C)(CO)[C@@H]5CC[C@]43C)[C@@H]2C1` [HEDERAGENIN]: the result in the experiment with M14 [3] was inactive. For the same compound, the result in the experiment on M14 [4] and in the experiment on M14 [5] was Active. Further, the midpoint of inhibition in the experiment on M14 [1], the IC50, lay at 58 µM.

Take `C[C@@]12CC(=O)[C@H]3C[C@]1(O)O[C@H](O2)[C@@H]3COC(=O)c1ccccc1`: the result in the experiment on M14 [2] was inactive.

As to `C=C1CC[C@]2(C(=O)O)CC[C@]3(C)C(=CC[C@@H]4[C@@]5(C)CC[C@H](O)C(C)(C)[C@@H]5CC[C@]43C)[C@@H]2C1`, the result in the experiment on M14 [2] was inactive.

`C=C(C)[C@@H]1CC[C@]2(C(=O)O)CC[C@]3(C)[C@H](CC[C@@H]4[C@@]5(C)CC[C@H](O)C(C)(C)[C@@H]5CC[C@]43C)[C@@H]12` [BETULINIC ACID]: in the experiment on M14 [3], the outcome was inactive. Further, in the experiment on M14 [4], the result was Active. Further, the IC50 with M14 [1] was found to be 50 µM. Moreover, the Activity entry with M14 [6] is “Dose-dependent effect”.

Regarding `COc1cc2c(cc1O)[C@H](CO)[C@H](c1ccc(CCCO)c(OC)c1)O2` [LAWSONICIN], the IC50 with M14 [1] is 100 µM.

On to `C=C1CC[C@]2(C(=O)O)CC[C@]3(C)C(=CC[C@@H]4[C@@]5(C)CC[C@H](O)[C@](C)(O)[C@@H]5CC[C@]43C)[C@@H]2C1`, for which the result in the experiment on M14 [2] was inactive.

For the compound `C=C1CC[C@@]23CC[C@]4(C)[C@@](OC2=O)([C@@H]3C1)[C@H]1O[C@H]1[C@@H]1[C@@]2(C)CC[C@H](O)[C@@](O)(CO)[C@@H]2CC[C@]14C`, the outcome in the experiment on M14 [2] was inactive.

As for `CC1(C)CC[C@]2(C(=O)O)CC[C@]3(C)C(=CC[C@@H]4[C@@]5(C)CC[C@H](O)C(C)(C)[C@@H]5CC[C@]43C)[C@@H]2C1` [OLEANOLIC_ACID], the outcome in the experiment on M14 [3] was inactive. Moreover, the outcome with M14 [4] and in the experiment on M14 [5] was Active. Further, the IC50 in the experiment with M14 [1] came out at 82 µM.

As to `COc1ccc(C(C)=O)c(O)c1`, in the experiment on M14 [2], the outcome was inactive.

Regarding `O=C(O)c1ccccc1`, the result with M14 [2] was inactive.

A word on the IC50: it is the point on the concentration scale where inhibition reaches its midpoint. A high value points to lower potency.
